A short description of test [1]: inhibitors of TNFa-induced NFkB p65 translocation, primary screen, imaging, HUVEC, MLSMR starter and 10KST1 sets (AID 438;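 active = inhibition above 20% together with a positive visual image hit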;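 also: compound added about 3h40 before a 20 min TNFalpha stimulation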;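 as to inhibition: signal is the nuclear over cytoplasmic p65 intensity ratio per well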). The note with it: HUVEC TNFa-induced p65 nuclear translocation; cell count: measured here: nuclei count (cytotoxicity indicator), at 2.08 µM; inhibition: at 2 µM, stronger effect = higher value, 0% TNFa-plus-vehicle, 100% no-TNFa wells.
Test [2] can be described thus: endothelial E-selectin expression blockers – imaging, HUVEC, immunofluorescence, MLSMR starter and 10KST1 sets, primary screen (AID 487).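 As to inhibition: signal is fraction of cell area covered by stained E-selectin grains.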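 As to nuclei count: 100% = median nuclei count of all wells on the same plate.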 The note with it: HUVEC TNFalpha-induced E-selectin immunofluorescence imaging, at 2 µM; inhibition: stronger effect = higher value; nuclei count: measured here: cell number, toxicity.
The nature of test [3]: Primary imaging screen for DUSP6 inhibitors that restore phospho-Erk in transfected HeLa cells, chemical complementation (AID 609;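 active = compounds giving at least 50% inhibition in the cell-based MKP-3 phosphatase rescue imaging test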;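 as to inhibition: phospho-Erk level distribution per well compared with pooled transfected vehicle control wells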). The note with it: HeLa MKP-3 transfected, phospho-Erk imaging KS statistic, at 10 µM, cells stimulated with TPA for 15 min.
Test [4] has as its target Dual specificity protein phosphatase 6 (Homo sapiens) (UniProt Q16828). The description is as above. Conditions: HeLa MKP-3 transfected, phospho-Erk imaging KS statistic; at 10 µM; stronger effect = higher value; cells stimulated with TPA for 15 min.
Test [5] deals with Voltage-gated potassium channel subunit beta-2 (Rattus norvegicus) (UniProt P62483). Kind of test: inhibitors of rat Kvbeta2 reductase activity – biochemical, NADPH fluorescence, primary screen (AID 622;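 active = fluorescence slope higher than the sample average by over 3 SD, cut at about -0.22 in these data, passing the limit was not always enough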;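 also: slope of raw intensity against log time taken from 70 to 1610 s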). Conditions: recombinant KvBeta, 4-cyanobenzaldehyde reduction, at 10 µM, stronger effect = higher value.
Test [6] shares this target. Description: enhancers of rat Kvbeta2 NADPH turnover – biochemical, NADPH fluorescence, primary screen (AID 623;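 active = NADPH fluorescence slope more negative than the mean of all samples by about 3 SD, 99.7% confidence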;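 also: fluorescence intensity change per second fitted from 20 to 320 s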). The note with it: Recombinant KvBeta, NADPH fluorescence decrease slope, 10 min; at 10 µM; stronger effect = lower value.
For test [7], the target named is Alpha-2C adrenergic receptor (Homo sapiens) (UniProt P18825). Kind of test: compounds altering alpha2C-coupled GIRK flux – cell-based, HEK293 alpha2C/GIRK1/2, thallium flux, primary screen (AID 624;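 active = fluorescence slope after compound addition differing from the mean of all screened samples at 99.7% confidence, in either direction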;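 also: slope of fluorescence ratio to pre-addition baseline per second over 15 to 24 s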). The note with it: thallium flux BTC fluorescence, at 10 µM, actives lie on both sides.
The nature of test [8]: inhibitors of larval lipid processing in zebrafish, primary screen, whole organism, PED6 fluorescence, gall bladder and intestine (AID 686;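 active = a full or partial loss of lipid-probe fluorescence in the fish gall bladder, intestine or both, judged by eye; inactive = no fluorescence loss, or compound toxic to the fish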;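 also: larvae 5 to 7 days old with five fish per well; signal comes from phospholipase A2 cleavage of quenched PED6 carried via bile; overnight exposure to compound and PED6 before scoring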). Conditions: Zebrafish larvae PED6 lipid processing, fluorescence scoring; screened at 20 µM (by protocol). An outline of the steps: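 Test system – live zebrafish larvae aged 5-7 days, whole organism · Buffer or medium – E3 fish medium · Reagent – quenched phospholipase substrate PED6, 100 nM final, ingested by larvae · Doses – 20 µM single dose · Incubation – overnight compound and PED6 incubation · Technique – visual fluorescence microscopy scoring of gall bladder, gut · Read-out basis – visual per-well fluorescence inhibition score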

The nature of test [9]: loss of swimming-algae plug formation – whole organism, Chlamydomonas reinhardtii, WT vs cilia-less mutant, absorbance, 96-well, primary screen (AID 463189;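 active = inhibition at or above 50% relative to wild type and mutant plate controls; inactive = inhibition below 50%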;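 also: 0% = wild type cc124 cells in DMSO and 100% = ciliumless bld1 mutant cells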). The note with it: Chlamydomonas reinhardtii gravitaxis, OD600 absorbance, 2 days; at 10 µM; stronger effect = higher value.
[10] abbreviates: measured here: cell density z-score.
[11] abbreviates: measured here: nuclear c-Myc green intensity z-score.
Setting [12] is: measured here: nuclear pErk red intensity z-score, stronger effect = higher value.

Activity calls are given as the source filed them.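 The calls were made as follows, unless noted: active = visually confirmed hit in the image check and inhibition above 20%; inconclusive = visually confirmed hit but inhibition not above 20%; inactive = no visual hit in the image check.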

Chain of Dual specificity protein phosphatase 6 (Homo sapiens) (Q16828 whole entry, looked up): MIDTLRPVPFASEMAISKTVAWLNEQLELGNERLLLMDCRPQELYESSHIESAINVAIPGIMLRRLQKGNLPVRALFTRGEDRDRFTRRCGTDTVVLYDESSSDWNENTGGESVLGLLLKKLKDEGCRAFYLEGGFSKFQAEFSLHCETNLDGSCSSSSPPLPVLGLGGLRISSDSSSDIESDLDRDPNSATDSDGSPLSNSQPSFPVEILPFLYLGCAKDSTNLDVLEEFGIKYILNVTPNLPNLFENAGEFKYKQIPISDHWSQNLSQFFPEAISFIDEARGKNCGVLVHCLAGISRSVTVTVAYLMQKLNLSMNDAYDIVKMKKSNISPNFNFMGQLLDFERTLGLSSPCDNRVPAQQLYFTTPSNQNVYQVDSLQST
Chain of Alpha-2C adrenergic receptor (Homo sapiens) (P18825 whole entry, looked up): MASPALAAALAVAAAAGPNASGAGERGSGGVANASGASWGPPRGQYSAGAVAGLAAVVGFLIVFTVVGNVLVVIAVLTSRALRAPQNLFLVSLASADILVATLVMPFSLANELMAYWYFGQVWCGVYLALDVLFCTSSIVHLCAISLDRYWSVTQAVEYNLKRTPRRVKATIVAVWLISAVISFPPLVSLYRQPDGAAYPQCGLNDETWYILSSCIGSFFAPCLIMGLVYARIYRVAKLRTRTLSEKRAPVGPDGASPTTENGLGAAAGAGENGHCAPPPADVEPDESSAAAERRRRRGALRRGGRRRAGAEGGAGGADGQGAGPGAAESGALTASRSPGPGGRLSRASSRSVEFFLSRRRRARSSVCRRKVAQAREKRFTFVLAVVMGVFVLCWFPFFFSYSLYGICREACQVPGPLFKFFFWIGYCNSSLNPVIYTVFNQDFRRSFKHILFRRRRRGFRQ
Chain of Voltage-gated potassium channel subunit beta-2 (Rattus norvegicus) (P62483 whole entry, looked up): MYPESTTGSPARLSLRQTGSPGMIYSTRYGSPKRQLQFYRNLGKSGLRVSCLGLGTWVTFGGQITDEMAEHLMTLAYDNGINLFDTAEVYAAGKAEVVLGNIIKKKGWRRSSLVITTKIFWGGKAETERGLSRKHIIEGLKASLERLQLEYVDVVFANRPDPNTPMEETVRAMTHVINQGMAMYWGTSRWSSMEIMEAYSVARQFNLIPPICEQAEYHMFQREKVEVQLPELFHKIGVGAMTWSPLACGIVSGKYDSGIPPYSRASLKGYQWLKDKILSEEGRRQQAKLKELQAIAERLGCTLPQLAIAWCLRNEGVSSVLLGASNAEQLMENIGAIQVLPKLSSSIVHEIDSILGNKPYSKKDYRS

For the compound `COc1ccc(N(CN2C(=O)C3C4C=CC(C4)C3C2=O)C(=O)c2ccco2)cc1` (stereo unspecified), the cell count in test [1] is 541. The inhibition was 2.9% (inactive) in test [1], -74.9% (inactive) in [2], 1.6e-07% (inactive) in [4] and -8.45% (inactive) in [9]. The nuclei count in test [2] turned out to be 117%. The results for the z-score in test [3] (setting [10]), in test [3] (setting [11]) and in [3] (setting [12]) were -1.56, 1.43 and 1.11, respectively. In addition, the fluorescence slope in test [5] was -0.58 (inactive). In addition, the NADPH fluorescence slope in test [6] was -3.5e-05 (inactive). Moreover, the slope in test [7] was 0.00619 (inactive). For the same compound, the result in test [8] was inactive.

For the compound `O=C(N(c1ccccc1)c1ccccc1)n1ccnc1`, in [1], the cell count was found to be 543. Further, the inhibition in [1] is -15.7% (inactive); in test [2], -71.5% (inactive); in test [4], -11.5% (inactive); in test [9], -0.901% (inactive). In test [2], the nuclei count turned out to be 169%. The z-score in test [3] (setting [10]) was -1.35; in test [3] (setting [11]), -0.0585; in [3] (setting [12]), 1.08. Further, the fluorescence slope in [5] was -0.487 (inactive). In test [6], the NADPH fluorescence slope is -5.7e-05 (inactive). Moreover, in test [7], the slope is 0.00471 (inactive). For the same compound, in test [8], the call was inactive.

Consider `CCOC(=O)CCc1c(C)c(C#N)c2[nH]c3ccccc3n2c1=O`, for which the cell count in [1] is 536. The inhibition in test [1] is -1.4% (inactive); in test [2] it was -8.6% (inactive); in test [4], 15.9% (inactive); in test [9], 18.4% (inactive). Also, in test [2], the nuclei count was 82.5%. For the same compound, the z-score in test [3] (setting [10]) is -0.186; in test [3] (setting [11]), -0.0675; in test [3] (setting [12]), -0.0374. Further, in [5], the fluorescence slope is -0.617 (inactive). Besides, the NADPH fluorescence slope in test [6] was -3.7e-05 (inactive). The slope in [7] is 0.00416 (inactive). In [8], the outcome is “active; weak signal in gallbladder and intestine”.

For the compound `O=C(O)CC(NCc1ccco1)C(=O)OCC1CCCO1` (stereo unspecified), the cell count in test [1] was determined as 557. Moreover, the inhibition in [1] is -3.4% (inactive); in [2] it was -26.1% (inactive); in test [4], 5.26% (inactive); in test [9], 17.1% (inactive). Besides, the nuclei count in test [2] stood at 134%. Besides, the z-score in test [3] (setting [10]) was 0.185; in [3] (setting [11]), -1.18; in test [3] (setting [12]) it was -0.884. Besides, in test [5], the fluorescence slope is -0.369 (inactive). Also, in test [6], the NADPH fluorescence slope was -2.3e-05 (inactive). In [7], the slope is 0.00498 (inactive). Besides, the outcome in test [8] was inactive.

Take `CC(C)C1=C2OC(N)=C(C#N)C(C#N)=C2C(C)CC1` (stereo unspecified): the cell count in test [1] came to 361. The inhibition in test [1] was -6.8% (inactive); in [2], -144% (inactive); in test [4], 7.48% (inactive); in test [9] it was 13% (inactive). This compound came in with a nuclei count in test [2] of 150%. Further, the z-score was 0.333 in test [3] (setting [10]), 0.379 in test [3] (setting [11]) and 0.759 in test [3] (setting [12]). Besides, the fluorescence slope in [5] was -0.391 (inactive). Further, the NADPH fluorescence slope in test [6] was -3.9e-05 (inactive). Besides, in [7], the slope was 0.0063 (inactive). The result in test [8] was inactive.

As for `O=C(CN1C(=O)c2ccccc2S1(=O)=O)c1ccccc1`, the cell count in test [1] is 567. Besides, the inhibition in [1] is -7.2% (inactive); in test [2], 39.2% (inactive); in test [4], 7.73% (inactive); in [9] it was -6.59% (inactive). In test [2], this compound came in with a nuclei count of 193%. Also, the values for the z-score in test [3] (setting [10]), in [3] (setting [11]) and in [3] (setting [12]) were 0.246, 1.04 and -0.287, respectively. In addition, the fluorescence slope in [5] is -0.511 (inactive). In addition, in test [6], the NADPH fluorescence slope was -9e-05 (inactive). In test [7], the slope is 0.005 (inactive). For the same compound, in [8], the result was inactive.

In the case of `COc1ccccc1-c1nnc2sc(C3CCCCC3)nn12`, the cell count in test [1] came to 531. Besides, the inhibition in [1] is -12.5% (inactive); in test [2], -318% (inactive); in test [4], -0.674% (inactive); in test [9], 11.6% (inactive). The same compound registered a nuclei count in test [2] of 161%. Also, the z-score was -0.671 in test [3] (setting [10]), 0.45 in [3] (setting [11]) and 0.848 in [3] (setting [12]). Also, the fluorescence slope in test [5] was -0.405 (inactive). Further, in [6], the NADPH fluorescence slope was -0.000298 (inactive). Also, in test [7], the slope was 0.00423 (inactive). Also, the outcome in test [8] is “active; no signal in intestine only”.

What is called inhibition is the drop in the measured response relative to a control, in per cent.

Source of the values: PubChem BioAssay.
